Experimental data from ChEMBL document CHEMBL1781963, “Discovery of novel hepatoselective HMG-CoA reductase inhibitors for treating hypercholesterolemia: a bench-to-bedside case study on tissue selective drug distribution” (Bioorg Med Chem Lett, 2011).

How the values were obtained:
OATP1A4 [1] = target: T1, OATP1A4 (Rattus norvegicus, UniProt O35913); test: Drug uptake by rat hepatic OATP1A4 transporters expressed in CHO cells at 1 uM relative to wild type CHO cells; type: ADME, cell-based; conditions: CHO cells expressing rat OATP1A4, read-out: FC
T1 sequence (O35913 whole entry): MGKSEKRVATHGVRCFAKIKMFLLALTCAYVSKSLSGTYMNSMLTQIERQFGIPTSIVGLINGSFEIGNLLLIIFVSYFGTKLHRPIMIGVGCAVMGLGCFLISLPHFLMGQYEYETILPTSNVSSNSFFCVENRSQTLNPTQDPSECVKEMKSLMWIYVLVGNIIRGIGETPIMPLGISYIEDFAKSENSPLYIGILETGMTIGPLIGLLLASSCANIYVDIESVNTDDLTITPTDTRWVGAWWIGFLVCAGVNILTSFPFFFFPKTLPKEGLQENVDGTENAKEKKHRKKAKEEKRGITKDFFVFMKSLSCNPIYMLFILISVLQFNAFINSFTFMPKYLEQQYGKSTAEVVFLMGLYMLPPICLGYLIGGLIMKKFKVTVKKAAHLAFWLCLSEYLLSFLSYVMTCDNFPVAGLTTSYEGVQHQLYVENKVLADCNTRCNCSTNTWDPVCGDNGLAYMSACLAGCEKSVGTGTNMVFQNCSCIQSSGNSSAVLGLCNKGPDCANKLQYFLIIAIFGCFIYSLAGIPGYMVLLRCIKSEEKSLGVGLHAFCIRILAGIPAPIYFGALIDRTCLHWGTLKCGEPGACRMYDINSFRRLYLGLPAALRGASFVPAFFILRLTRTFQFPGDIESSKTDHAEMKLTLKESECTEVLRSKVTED
In short: (§1)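 Individual hepatic OATP transporters were over-expressed in CHO or HEK293 cells: rat rOatp1a1, rOatp1a4 and rOatp1b2, and human hOATP1B1, hOATP1B3 and hOATP2B1. Substrate uptake is expressed as fold difference relative to the wild-type parental line. Rosuvastatin/pravastatin served as positive control and midazolam as negative control in each assay.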

L6 = test: Selectivity ratio of IC50 for cholesterol synthesis in rat L6 cells to IC50 for cholesterol synthesis in rat hepatocytes
OATP1A4 [2] = target: T1, OATP1A4; test: Drug uptake by rat hepatic OATP1A4 transporters expressed in CHO cells at 10 uM relative to wild type CHO cells; type: ADME, cell-based; conditions: CHO cells expressing rat OATP1A4, read-out: FC; in short: as §1
Cavia porcellus = test: Hypolipidemic activity in chow fed Hartley guinea pig assessed as reduction of LDL level administered orally for 7 days measured on day 8 after 2 hrs post dose; type: functional; conditions: po
In short: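 Guinea pigs were dosed daily for seven days and sacrificed 2 h after the final dose. Plasma LDL was measured and reported as mean ± SEM % change from the control group, n = 8/group.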

Hepatocyte = test: Drug uptake in sandwich-cultured human hepatocytes assessed per mg of protein at 1 uM; type: ADME, cell-based
In short: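 Rat or human hepatocytes were cultured in sandwich configuration with a Matrigel overlay and compound uptake was measured. Active uptake was assessed by inhibition with the pan-OATP inhibitor rifamycin SV. Rosuvastatin/pravastatin served as positive control and midazolam as negative control.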

OATP1B2 = target: T2, OATP1B2 (Rattus norvegicus, UniProt Q9QZX8); test: Drug uptake by rat hepatic OATP1B2 transporters expressed in CHO cells at 10 uM relative to wild type CHO cells; type: ADME, cell-based; conditions: CHO cells expressing rat OATP1B2, read-out: FC; in short: as §1
T2 sequence (Q9QZX8 whole entry): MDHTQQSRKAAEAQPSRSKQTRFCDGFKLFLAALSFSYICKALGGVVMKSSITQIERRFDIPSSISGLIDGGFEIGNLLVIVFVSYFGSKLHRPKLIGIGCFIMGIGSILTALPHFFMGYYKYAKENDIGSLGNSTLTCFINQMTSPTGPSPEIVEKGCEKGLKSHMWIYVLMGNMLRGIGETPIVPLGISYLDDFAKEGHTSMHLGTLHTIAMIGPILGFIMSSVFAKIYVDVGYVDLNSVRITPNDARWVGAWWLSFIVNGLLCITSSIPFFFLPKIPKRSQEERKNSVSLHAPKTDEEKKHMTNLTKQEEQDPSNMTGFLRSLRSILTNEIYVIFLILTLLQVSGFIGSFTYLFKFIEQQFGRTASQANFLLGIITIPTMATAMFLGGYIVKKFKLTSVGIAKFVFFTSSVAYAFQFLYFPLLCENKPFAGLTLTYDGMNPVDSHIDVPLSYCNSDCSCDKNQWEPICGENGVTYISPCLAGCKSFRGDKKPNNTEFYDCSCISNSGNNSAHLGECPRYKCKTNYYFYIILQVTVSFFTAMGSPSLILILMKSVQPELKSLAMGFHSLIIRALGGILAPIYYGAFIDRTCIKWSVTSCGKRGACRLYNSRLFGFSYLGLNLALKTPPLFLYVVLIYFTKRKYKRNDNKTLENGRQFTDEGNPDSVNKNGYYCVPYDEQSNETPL

OATP1B1 = target: T3, OATP1B1 (Homo sapiens, UniProt Q9Y6L6); test: Drug uptake by human hepatic OATP1B1 transporter expressed in HEK293 cells at 1 uM relative to wild type HEK293 cells; type: ADME, cell-based; conditions: HEK293 cells expressing human OATP1B1, read-out: FC; in short: as §1
T3 sequence (Q9Y6L6 whole entry): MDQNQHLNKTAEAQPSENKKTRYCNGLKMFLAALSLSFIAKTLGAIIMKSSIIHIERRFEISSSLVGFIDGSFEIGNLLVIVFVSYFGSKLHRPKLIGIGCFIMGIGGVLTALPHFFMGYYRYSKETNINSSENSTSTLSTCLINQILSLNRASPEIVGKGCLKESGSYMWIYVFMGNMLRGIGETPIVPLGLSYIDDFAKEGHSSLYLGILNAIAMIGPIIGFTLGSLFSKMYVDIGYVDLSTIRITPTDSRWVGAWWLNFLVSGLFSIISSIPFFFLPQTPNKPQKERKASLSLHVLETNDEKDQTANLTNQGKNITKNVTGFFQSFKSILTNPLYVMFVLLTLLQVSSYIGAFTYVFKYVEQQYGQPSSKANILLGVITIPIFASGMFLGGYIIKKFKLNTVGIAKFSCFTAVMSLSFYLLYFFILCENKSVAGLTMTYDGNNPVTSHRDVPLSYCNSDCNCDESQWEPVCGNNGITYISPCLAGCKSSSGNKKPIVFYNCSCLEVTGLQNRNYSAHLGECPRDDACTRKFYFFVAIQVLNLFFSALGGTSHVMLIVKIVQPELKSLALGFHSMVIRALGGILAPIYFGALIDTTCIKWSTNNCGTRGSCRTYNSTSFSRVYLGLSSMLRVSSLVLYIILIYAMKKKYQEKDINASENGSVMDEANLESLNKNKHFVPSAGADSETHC

Compound | uptake ratio at 1 µM (OATP1A4 [1]) | Ratio IC50 (L6) | uptake ratio at 10 µM (OATP1A4 [2]) | ED50 (Cavia porcellus) [mg/kg] | Drug uptake (Hepatocyte) [pmol/min/mg] | uptake ratio at 10 µM (OATP1B2) | uptake ratio at 1 µM (OATP1B1)
O=C([O-])C[C@H](O)C[C@H](O)CCn1c(-c2ccc(F)cc2)nc(C(=O)NCc2cccc(F)c2)c1C1CC1.[Na+] | 4.4 | 4440 | 7.3 | 5.9 | 1.5 | 1.7 | 49
Cc1ccc(CNC(=O)c2nn(-c3ccc(F)cc3)c(CC[C@@H](O)C[C@@H](O)CC(=O)O)c2C(C)C)cc1 | 2.7 | 810 | 3 | 3.6 | 7.8 | 2.6 | 21.6
Cc1ncc2n1-c1ccc(Cl)cc1C(c1ccccc1F)=NC2 [MIDAZOLAM] | 0.93 |  | 0.82 |  |  | 1.3 | 0.6
CC[C@H](C)C(=O)O[C@H]1C[C@H](O)C=C2C=C[C@H](C)[C@H](CC[C@@H](O)C[C@@H](O)CC(=O)O)[C@H]21 [PRAVASTATIN] | 1.5 |  | 1.8 | 73.3 |  | 7 | 73.7
CC(C)c1nc(N(C)S(C)(=O)=O)nc(-c2ccc(F)cc2)c1/C=C/[C@@H](O)C[C@@H](O)CC(=O)O [ROSUVASTATIN] | 8.6 | 830 | 17.3 | 13.5 | 8 |  | 14.4
